Source: ChEMBL document CHEMBL4316634, “Immunomodulatory Biscembranoids and Assignment of Their Relative and Absolute Configurations: Data Set Modulation in the Density Functional Theory/Nuclear Magnetic Resonance Approach” (J Nat Prod, 2019)
The source made the active and inactive calls. No cut-off for these calls is given here.

How the values were obtained:
Splenocyte [1] = assay: Immunomodulatory activity in C57BL/6 mouse splenocytes assessed as increase in CD4+/CD8+ cells ratio at 3 uM incubated for 24 hrs by flow cytometric analysis; type: functional, cell-based
How it was run: (§1)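 C57BL/6 splenocytes given compounds at 3 μM for 24 h under Con A-induced activation, with Con A (5 μg/mL) as positive control. Cells were stained with PE-CD3, FITC-CD4 and Percp/cy5.5-CD8. CD3+, CD4+ and CD8+ percentages were measured by flow cytometry, and the CD4+/CD8+ ratio was derived from them. Values are mean ± SD, n = 3.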

Splenocyte [2] = assay: Cytotoxicity in C57BL/6 mouse splenocytes assessed as effect on cell viability at 3 uM by FACScan flow cytometry; type: cell-based
How it was run: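 Splenocytes at 2 × 10^6 cell/mL from C57BL/6 mice exposed to compounds at 3 μM for 24 h, with Con A (5 μg/mL) as positive control. Cells were then collected, washed in PBS and read at once by flow cytometry for apoptosis.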

Splenocyte [3] = assay: Immunomodulatory activity in C57BL/6 mouse splenocytes assessed as reduction in CD4+/CD8+ cells ratio at 3 uM incubated for 24 hrs by flow cytometric analysis; type: functional, cell-based; how it was run: as §1
Splenocyte [4] = assay: Immunomodulatory activity in C57BL/6 mouse splenocytes assessed as induction of CD3+ T cells proliferation at 3 uM incubated for 24 hrs by flow cytometric analysis; type: functional, cell-based; how it was run: as §1

SMILES | Activity (Splenocyte [1]) | Activity (Splenocyte [2]) | Activity (Splenocyte [3]) | Activity (Splenocyte [4])
CC(=O)O[C@H]1C/C(C)=C/CC[C@H](C)CC(=O)C[C@@]23C(=O)O[C@@H]([C@@H]1C(C)C)[C@@H]2CC(C)=C1CCC2=CCC[C@@](C)(OC2=O)[C@@H](O)CC/C(C)=C/[C@@H]13 | Active | Non-Toxic |  | 
CC1=C2CCC3=CCC[C@@](C)(OC3=O)[C@@H](O)CC/C(C)=C/[C@@H]2[C@]23CC(=O)C[C@@H](C)CC/C=C(\C)CC(=O)[C@@H](C(C)C)[C@H](OC2=O)[C@@H]3C1 |  | Non-Toxic |  | 
CC(=O)O[C@H]1C/C(C)=C/CC/C(C)=C\C(=O)C[C@@]23C(=O)O[C@@H]([C@@H]1C(C)C)[C@@H]2CC(C)=C1CCC2=CCC[C@@](C)(OC2=O)[C@@H](O)CC/C(C)=C\[C@@H]13 |  | Non-Toxic | Active | 
CC(=O)O[C@H]1C/C(C)=C/CC/C(C)=C\C(=O)C[C@@]23C(=O)O[C@@H]([C@@H]1C(C)C)[C@@H]2CC(C)=C1CCC2=CCC[C@@](C)(OC2=O)[C@@H](O)CC/C(C)=C/[C@@H]13 |  | Non-Toxic |  | 
CC(=O)O[C@H]1C/C(C)=C/CC/C(C)=C/C(=O)C[C@@]23C(=O)O[C@@H]([C@@H]1C(C)C)[C@@H]2CC(C)=C1CCC2=CCC[C@@](C)(OC2=O)[C@@H](O)CC/C(C)=C/[C@@H]13 | Active | Non-Toxic |  | Active
CC(=O)O[C@H]1C/C(C)=C/C/C=C(/C)CC(=O)C[C@@]23C(=O)O[C@@H]([C@@H]1C(C)C)[C@@H]2CC(C)=C1CCC2=CCC[C@@](C)(OC2=O)[C@@H](O)CC/C(C)=C/[C@@H]13 |  | Non-Toxic |  | Active
CC(=O)O[C@H]1C/C(C)=C/CC[C@H](C)CC(=O)C[C@@]23C(=O)O[C@@H]([C@@H]1C(C)C)[C@@H]2CC(C)=C1CCC2=CCC[C@@](C)(OC2=O)[C@@H](O)CC/C(C)=C\[C@@H]13 |  | Non-Toxic |  | 
